From PubChem
Rows were chosen to be rich in hits. Some 4.4% of all compounds tested hit in one or more screens of this group.
HSF1 inhib: HSF1 inhibition; NIH3T3-HGL HSE-luciferase, MG132-induced, luminescence 8 h; stronger effect = lower value; 300,000 tested, 0.77% active; activity change, negative = inhibition, % at 7.5 µM (by protocol);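 active = more than half of replicate wells show activity change below -50%, luminescence cut by over half; inconclusive = some wells, but at most half, below -50%; inactive = no replicate well below -50%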;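 also: luciferase reports HSF-1 transcriptional activity via heat shock element; 0% = median of DMSO wells and -100% = zero luminescence signal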
Calb FLC: affects C. albicans growth with fluconazole | growth inhibition, % (concentration not given with the values) | C. albicans CaCi-2 + fluconazole, Alamar Blue growth, 48 h | 300,000 tested, 0.57% active | AID 1979;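 active = growth inhibition above about 58% in most replicates, limit read from the data, passing the limit was not always enough; inconclusive = exactly half the replicates above a set limit; inactive = most replicates below a set limit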;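 also: all wells also contain fluconazole at 8 µg/ml as a sub-toxic cotreatment; 0% = median of DMSO wells and 100% = median of geldanamycin control wells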
HSF1 activator: increases HSF-1 driven luciferase reporter signal. NIH3T3-HGL HSF-1 luciferase reporter, MG132, 8 h; 100% = twice DMSO control signal. 300,000 tested, 1.7% active. AID 504408. activation, % at 9 µM;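 active = mean replicate activation of at least 50% with a set share of replicates each reaching 50%; inconclusive = only one of those two conditions met; inactive = mean below 50% and too few replicates reaching it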;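 also: 0% = median of the neutral control wells and 100% = twice that signal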
HIF act: HIF pathway transcriptional activation; U2OS HRE-luciferase reporter, luminescence; normalized: DMSO 0%, desferrioxamine 100%; 300,000 tested, 0.32% active; activation, % at 7.5 µM (by protocol);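 active = mean activation of at least 10% of the iron chelator positive control signal, with at least half of replicates also reaching 10%; inconclusive = mean and replicate majority disagree about reaching 10%; inactive = mean and most replicates under 10%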
T cruzi inh: T. cruzi replication inhibition; T. cruzi beta-gal in NIH3T3, luminescence, 90 h; inhibition, % (test concentration not listed); 300,000 tested, 1.4% active; AID 1885;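 active = mean inhibition across valid replicates above about 55%, limit read from the data; inconclusive = mean below that limit but half or more replicates reach it; inactive = mean below it, under half of replicates reach it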;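 also: signal also drops with host cell toxicity which is not excluded here; 0% = plate median of DMSO wells and 100% = zero luminescence signal; higher percent means less beta-gal luminescence so fewer parasites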
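System: Mouse NIH/3T3 fibroblasts infected with β-gal-expressing T. cruzi Tulahuen C4 | Quantity: NIH/3T3 cells, 5,000 per well | Reagent: 5000 reporter trypomastigotes per well | Dosing: Compound pinned at 50 nL/well, DMSO | Schedule: 3 h host attachment, then at least 90 h co-culture | Detection: GalScreen luminescence, 60 min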
* hit, by the source's call; ? = inconclusive; · = not tested or not shown.

SMILES	HSF1 inhib	Calb FLC	HSF1 activator	HIF act	T cruzi inh
CC(C)NC(=O)NC(=O)COC(=O)c1cc[n+]([O-])cc1	1	4	5	0	-15
CCOc1ccc(NC(=O)C(CC(=O)O)Cc2ccc(Br)cc2)cc1 (stereo unspecified)	-10	5	-1	-1	7
CCOCC(O)CNc1ccccc1 (stereo unspecified)	7	-1	0	0	-11
Cc1cc(C)c2cc(C(=O)N3CCc4ccccc4C3)[nH]c2c1	-4	3	14	0	16
COC(=O)c1cc(S(=O)(=O)N2CCC(C)CC2)cn1C	-9	0	9	-1	0
COc1ccc(/C=N/NC(=O)c2sccc2OCc2ccc(F)cc2)cc1OC	3	-10	1	1	21
COCCN(C(=O)c1snc(C(N)=O)c1N)C(C(=O)NC1CCCCC1)c1ccc(OC)c(OC)c1 (stereo unspecified)	6	-2	4	2	-6
CC1CCN(c2nc3ccccc3nc2C(C#N)C(=O)OC2CCCCC2)CC1 (stereo unspecified)	12	23	-12	0	7
COC(=O)C1=C(NC(=O)c2ccccc2[N+](=O)[O-])CCS1	-1	-2	-17	0	-3
COC(=O)c1sc(NC(=O)c2ccc([N+](=O)[O-])o2)c(C#N)c1C	7	32	10	0	57*
COc1ccc(CN2CCN(CCCc3ccccc3)CC2)c(OC)c1	0	0	-19	0	41
CCCC(=O)n1nc(-c2cccnc2)nc1NCc1cccs1	-2	-3	-3	0	4
COC(=O)c1ccc(N2CCN(C)CC2)c(NC(=O)c2cccs2)c1	-2	-1	14	1	23
CCCOc1c(Cl)cc(C(=O)NC)cc1OC	11	6	18	0	15
CC(C)COc1cccc(C(=O)NC(=S)Nc2cccc(NC(=O)c3ccccc3Cl)c2)c1	-3	-15	13	0	30
O=C(c1ccc(S(=O)(=O)N2CCCC2)cc1)N1CCN(S(=O)(=O)c2cccc(F)c2)CC1	-5	-9	0	0	-14
CC(C)=C(NC(=O)c1ccccc1)C(=O)NCCc1nc2ccccc2[nH]1	5	-1	8	0	22
CC1=C(C(=O)OC(C)C)C(c2coc3ccccc3c2=O)C2=C(CCCC2=O)N1 (stereo unspecified)	·	28	·	·	·
COc1ccc(C)cc1NC(=O)C/C(C)=N/NC(=O)Cc1cccc2ccccc12	68	5	109*	0	-3
N#C/C(=C\c1ccncc1)c1nc2ccccc2o1	5	1	18	0	-3
Cc1c(NS(=O)(=O)c2cc(C(=O)NCCN(C)C)ccc2Cl)c(=O)n(-c2ccccc2)n1C	-74*	-5	-80	0	-6
COc1ccc(-c2c(C)c3cc(O)ccc3oc2=O)cc1OC	26	11	67*	0	1
COc1ccc(S(=O)(=O)N/N=c2\oc3c(OC)cccc3cc2S(=O)(=O)c2ccc(C)cc2)cc1OC	59	?	86*	-2	3
CC(C)CN(C(=O)c1cc(Cl)nc2ccccc12)c1c(N)n(Cc2ccccc2)c(=O)[nH]c1=O	1	5	-6	0	-16
O=C(Nc1nc(-c2ccccc2)cs1)c1cccc([N+](=O)[O-])c1	14	-32	11	1	55*
SMILES	HSF1 inhib	Calb FLC	HSF1 activator	HIF act	T cruzi inh
Cc1ccsc1C(=O)NN=C1CCCCCC1	11	-4	25	3	1
CCOC(=O)c1sc(NC(=O)c2ccco2)c(C#N)c1C	4	21	28	1	4
CCn1c(C)cc(/C=C2/NC(=O)N(c3ccccc3)C2=O)c1C	-52*	5	-55	1	12
COCCNC(=O)CCC1CCN(C/C=C/c2ccccc2OC)CC1	0	-16	7	-10	-7
O=C1/C(=C/c2ccccc2)CCC1C1CCCC1 (stereo unspecified)	14	-41	30	3	1
CCCCN(CC)CCNC(=O)c1nn(-c2ccc(OC)cc2)c(=O)c2c1c1ccccc1n2C	-2	-9	18	0	57*
Cc1ccc(OCC(=O)N/N=C\c2cccn2C)c([N+](=O)[O-])c1	2	-8	14	1	-17
CC(C)(C)C1CCC(=NNc2ccc(S(N)(=O)=O)cc2[N+](=O)[O-])CC1 (stereo unspecified)	5	-5	5	0	12
Cc1nc2cc(-c3cccc(F)c3)nn2c(C)c1CCC(=O)NC(C)CCc1ccco1 (stereo unspecified)	-11	2	-27	-2	39
CCOC(=O)/C(=C\c1ccc(OC(F)F)cc1)C1=Nn2c(nnc2-c2ccc(Cl)cc2)SC1	-83*	?	-83	-3	39
CCCCN(CC)CCCNC(=O)c1cn(-c2ccc(OC)cc2)c(=O)c2ccccc12	-1	2	-3	0	58*
CCOC(=O)c1cc(-c2ccccc2)sc1NC(=O)CN1C(=O)NC(CC)(c2ccccc2)C1=O (stereo unspecified)	-2	-1	5	-1	66*
Cc1c(OCC(=O)NCCCn2ccnc2)ccc2c3c(c(=O)oc12)CCCC3	30	14	57*	0	12
CN(C)CCNc1c2c(c(C#N)c3nc4ccccc4n13)CCCC2	7	?	14	0	62*
Cc1ccc(NC(=O)[C@@H](C)NC(=O)[C@@H]2Cc3ccccc3CN2)cc1	-55*	?	-64	1	0
CCOc1ccccc1CN1CCN(Cc2nc3ccccc3s2)CC1CCO (stereo unspecified)	-3	-9	-7	0	58*
COc1cccc(CC2(CO)CCCN(Cc3ccc(C)s3)C2)c1 (stereo unspecified)	-1	-14	-14	0	58*
O=C(Oc1ccccc1/C=C\C(=O)c1cc2ccccc2o1)c1ccccc1	289	-9	366*	4	1
COc1ccc2[nH]c(C)c(CCNc3ccc(C(F)(F)F)cc3[N+](=O)[O-])c2c1	16	-3	61*	1	44
COc1ccc(NC(=S)N(Cc2ccc(C)cc2)Cc2ccccn2)cc1	11	-5	37	4	77*
C=CCOc1ccc(C(=O)/C=C2/C(=O)Nc3ccccc32)cc1	1	13	8	0	21
Cc1ccc(C2=NN3C(C2)c2ccccc2OC32C(=O)Nc3ccccc32)cc1 (stereo unspecified)	17	-31	26	3	21
Cc1cc(O)ccc1N1C(=O)c2cccc3cc([N+](=O)[O-])cc(c23)C1=O	-3	4	-20	0	67*
O=C(Nc1ccc(F)cc1)c1csc(Cc2ccccc2)n1	38	5	59*	1	-4
CN(C)CCCN(C(=O)c1ccco1)c1nc(-c2ccc(Cl)cc2)cs1	7	1	20	1	57*
COc1ccc(OC)c(N=C2SCCCN2C(=O)c2ccc(N3C(=O)CCC3=O)cc2)c1	-68*	·	-76	0	-3
CS(=O)(=O)N1CCc2cc(-c3csc(NC(=O)Cc4ccccc4)n3)ccc21	-9	7	11	-1	55*
